MEX-5 binding: C. elegans MEX-5 TCR-2 RNA binding activity; Q9XUB2; MEX-5/FITC-TCR2 RNA binding, fluorescence polarization; hits give low values; activity score (negative = inhibition of binding), % at 10 µM; actives 0.38% (n = 300,000); AID 1832;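 active = inhibition past about -25% in most replicates, and total fluorescence under double the plate's negative control median, limit read from the data; inconclusive = replicates evenly split on the limit, or fluorescence at least double controls; inactive = too little inhibition in most replicates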;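 note: 0% = DMSO and -100% = 5 µM competing unlabeled TCR2 RNA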
Target sequence (Q9XUB2 whole entry, looked up): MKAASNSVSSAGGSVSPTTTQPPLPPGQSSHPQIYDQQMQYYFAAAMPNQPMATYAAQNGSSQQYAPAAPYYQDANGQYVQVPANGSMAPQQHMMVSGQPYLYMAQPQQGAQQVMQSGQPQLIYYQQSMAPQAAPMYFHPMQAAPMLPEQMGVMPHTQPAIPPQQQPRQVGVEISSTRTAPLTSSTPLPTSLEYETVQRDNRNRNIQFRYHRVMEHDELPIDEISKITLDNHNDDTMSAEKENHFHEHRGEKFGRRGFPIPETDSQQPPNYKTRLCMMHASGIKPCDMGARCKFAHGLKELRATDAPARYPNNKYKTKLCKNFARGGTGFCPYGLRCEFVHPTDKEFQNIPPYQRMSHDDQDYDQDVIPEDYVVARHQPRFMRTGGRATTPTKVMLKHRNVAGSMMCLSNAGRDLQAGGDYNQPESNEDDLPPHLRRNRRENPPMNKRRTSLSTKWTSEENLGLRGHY
EBV gp42 block: inhibitors of Epstein-Barr virus glycoprotein 42; Q1HVG2; Fluorescence polarization binding assay, mP read-out; inhibition, % (tested at 21.74 µM); actives 0.42% (n = 220,000); AID 1085; in the data active = inhibition above about 50%
Target sequence (Q1HVG2 whole entry, looked up): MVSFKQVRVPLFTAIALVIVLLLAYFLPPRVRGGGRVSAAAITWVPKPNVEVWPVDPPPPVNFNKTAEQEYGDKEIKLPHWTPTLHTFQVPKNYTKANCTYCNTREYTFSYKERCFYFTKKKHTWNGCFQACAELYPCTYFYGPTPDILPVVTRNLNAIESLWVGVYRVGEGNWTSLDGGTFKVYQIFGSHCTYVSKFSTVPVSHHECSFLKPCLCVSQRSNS
Runt-CBFb FRET: blocks binding of human RUNX1 Runt domain to CBFb. Cerulean-Runt/Venus-CBFb FRET ratio 530/480, 1 h. actives 0.46% (n = 220,000). Q01196+Q13951. inhibition, % at 20 µM;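 active = inhibition over about 50% at 20 µM in the single-dose screen, limit read from the data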;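 note: 0% = DMSO wells and 100% = excess unlabeled CBFb competitor control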
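Reagent – Venus-CBFb binding partner, 100 nM · Assay system – Cerulean-tagged RUNX1 Runt domain (FRET donor) fusion protein · Input – 100 nM per protein · Incubation – two 1 h room-temperature incubations shielded from light · Measured by – FRET fluorescence · Medium – Tris buffer pH 7.5 with salts and BSA · Benchmarks – unlabeled CBFb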
Runt-SMMHC FRET: inhibitors of human RUNX1 Runt domain binding to CBFb-SMMHC; Q01196+Q13951; inhibition, % at 20 µM; AID 1434; Cerulean-Runt/Venus-CBFb-SMMHC FRET ratio 530/480, 1 h; actives 0.74% (n = 220,000);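 active = mean inhibition across duplicate retests at 20 µM reaching about 50%, limit read from the data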;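 note: 0% = DMSO wells and 100% = wells with excess untagged CBFb-SMMHC; inhibitors lower the FRET ratio by blocking Runt binding to CBFb-SMMHC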
LANA-H2A inh: blocks KSHV LANA binding to histone H2A/H2B; cell-free LANA-H2A/H2B peptide, fluorescence polarization; AID 2629; Q9QR71; inhibition, % (test concentration not listed); actives 0.6% (n = 320,000); in the data active = inhibition mostly above about 10%, no sharp cut-off; inactive = mostly below about 6.7%
RanGTP-Imp inh: inhibitors of RanGTP-importin-beta interaction, primary screen, biochemical, FRET, CFP-Ran, YFP-importin-beta, homogeneous. inhibition, % (no concentration beside the values). actives 1.1% (n = 300,000). cell-free CFP-Ran/YFP-importin-beta FRET ratio. AID 2216;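 active = more than half of the replicate wells show a fall in the fluorescence ratio signal beyond about 16%, limit read from the data, passing the limit was not always enough; inconclusive = exactly half of the replicate wells pass the set limit; inactive = fewer than half of replicates pass the limit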;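 note: 0% = DMSO wells and 100% = Ran loaded with GDP instead of GTP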
YIC counter: counter-screen for RanGTP-importin-beta inhibitors: YIC FRET probe; IC50, µM; actives 40% (n = 1,000); shares compounds with RanGTP-Imp inh; Purified YIC probe, intramolecular FRET ratio YFP/CFP;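 active = fitted half-maximal inhibitory concentration no more than tenfold above the top dose tested; inconclusive = flat fit with 30 to 70% activity, or poor fit; inactive = half-maximal concentration beyond tenfold above the top dose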
Active calls of the source: *. Most compounds without a hit are left out; they make up all but 2.4% or so of the library.

Results for O=C(COc1ccc(S(=O)(=O)NC2CCCCC2)cc1)N1CCN(c2cccc(Cl)c2)CC1 ?
MEX-5 binding: -2; EBV gp42 block: -2; Runt-CBFb FRET: 0; Runt-SMMHC FRET: -4; RanGTP-Imp inh: -3

Results for COc1ccccc1NS(=O)(=O)c1cccc(C(=O)N/N=C(\C)c2cccnc2)c1 ?
LANA-H2A inh: -2

How did COc1ccc(-n2c(N)c(C(=O)NCc3ccco3)c3nc4ccccc4nc32)cc1OC do in these assays?
MEX-5 binding: -1; EBV gp42 block: -7; Runt-CBFb FRET: 0; Runt-SMMHC FRET: 15; LANA-H2A inh: 6; RanGTP-Imp inh: 17*; YIC counter: 33*

Results for Clc1ccc(-c2nnc(SCc3nc4ccccc4[nH]3)o2)c(Cl)c1 ?
MEX-5 binding: 3; EBV gp42 block: -12; Runt-CBFb FRET: 0; Runt-SMMHC FRET: 2; LANA-H2A inh: -1; RanGTP-Imp inh: 32*; YIC counter: >50

How did Cc1nc(Nc2cnc(/C=C/c3cc(C(=O)Nc4cccc(C(F)(F)F)c4)ccc3C)cn2)cc(N2CCNCC2)n1 do in these assays?
MEX-5 binding: 5; LANA-H2A inh: -10; RanGTP-Imp inh: 41*; YIC counter: 18*

Results for Cc1cccc(N2C(=O)/C(=C/c3cccnc3)SC2=S)c1 ?
MEX-5 binding: 1; EBV gp42 block: -14; Runt-CBFb FRET: 2; Runt-SMMHC FRET: 1; LANA-H2A inh: -2; RanGTP-Imp inh: 19*; YIC counter: >50

What do the screens show for `COCCN1C=C(C(=O)OC)C(c2ccc(Cl)cc2)C(C(=O)OC)=C1`?
MEX-5 binding: 0; EBV gp42 block: -6; Runt-CBFb FRET: 94*; Runt-SMMHC FRET: 105*; LANA-H2A inh: -4; RanGTP-Imp inh: 41*; YIC counter: 13*

How did CC(=O)c1cc(NC(=O)c2ccc([N+](=O)[O-])cc2)c(=O)oc1C do in these assays?
MEX-5 binding: -3; EBV gp42 block: 3; Runt-CBFb FRET: 21; Runt-SMMHC FRET: 16; LANA-H2A inh: 0; RanGTP-Imp inh: -1

Results for CCN(CC)c1ccc(/C=N/NC(=O)c2c(Cl)cnn2C)c(O)c1 ?
MEX-5 binding: 1; EBV gp42 block: -20; Runt-CBFb FRET: 74*; Runt-SMMHC FRET: 83*; LANA-H2A inh: -3; RanGTP-Imp inh: 22*; YIC counter: 4*

Results for CCOC(=O)C1(CCc2ccccc2)CCN(C(=O)CCn2cnnn2)CC1 ?
MEX-5 binding: -2; EBV gp42 block: -11; Runt-CBFb FRET: -2; Runt-SMMHC FRET: -1; LANA-H2A inh: -5; RanGTP-Imp inh: -2

Results for COc1ccc(-c2nnc(SCC(=O)Oc3ccc(C)cc3)o2)cc1 ?
MEX-5 binding: -2; EBV gp42 block: -10; Runt-CBFb FRET: -2; Runt-SMMHC FRET: -5; LANA-H2A inh: 4; RanGTP-Imp inh: -1

How did Cc1cc2c(c(=O)n1CC1CCCO1)C(c1ccco1)C(C#N)=C(N)O2 (configuration not stated) do in these assays?
MEX-5 binding: -1; EBV gp42 block: -15; Runt-CBFb FRET: 112*; Runt-SMMHC FRET: 39; LANA-H2A inh: 1; RanGTP-Imp inh: 23*; YIC counter: 14*

How did COC(=O)C(C)Oc1ccc2c(c1)O/C(=C\c1ccco1)C2=O (configuration not stated) do in these assays?
MEX-5 binding: 0; LANA-H2A inh: 1; RanGTP-Imp inh: 21*; YIC counter: 17*

Results for O=C(O)c1ccc(N/N=C/c2ccc(-c3ccccc3)cc2)cc1 ?
MEX-5 binding: 1; EBV gp42 block: 4; Runt-CBFb FRET: 3; Runt-SMMHC FRET: 11; RanGTP-Imp inh: 5

Results for COc1ccc(/C=N/NC(=O)c2sc3nc(C)cc(C)c3c2N)cc1 ?
MEX-5 binding: -1; EBV gp42 block: -4; Runt-CBFb FRET: 19; Runt-SMMHC FRET: 35; LANA-H2A inh: 6; RanGTP-Imp inh: 23*; YIC counter: 6.6*

Results for CCc1cccc(CC)c1NC(=O)COC(=O)c1cccc(-c2ccc(OC(C)=O)cc2)c1 ?
MEX-5 binding: -1; EBV gp42 block: -8; Runt-CBFb FRET: 1; Runt-SMMHC FRET: 4; LANA-H2A inh: 5; RanGTP-Imp inh: 5

What do the screens show for `CNCCCOc1ccc(C(C)(C)c2ccccc2)cc1`?
MEX-5 binding: 1; EBV gp42 block: 0; Runt-CBFb FRET: -1; Runt-SMMHC FRET: -3; RanGTP-Imp inh: -1

How did c1ccc(C[n+]2csc3ccccc32)cc1 do in these assays?
MEX-5 binding: -1; EBV gp42 block: -13; Runt-CBFb FRET: 36; Runt-SMMHC FRET: 70; LANA-H2A inh: 0; RanGTP-Imp inh: -1

Results for C[C@H](CO)N1C[C@H](C)[C@@H](CN(C)S(=O)(=O)c2cccs2)Oc2ccc(NC(=O)Cc3ccccc3)cc2CC1=O ?
YIC counter: >50

What do the screens show for `Cc1ccc(S(=O)(=O)N(C)C)cc1NC(=O)C(C)OC(=O)/C=C/c1cccs1` (configuration not stated)?
MEX-5 binding: -2; EBV gp42 block: -19; Runt-CBFb FRET: 0; Runt-SMMHC FRET: 0; LANA-H2A inh: 1; RanGTP-Imp inh: 4

How did COc1cc(-c2nc3cnccn3c2Nc2ccc(C(C)C)cc2)ccc1O do in these assays?
MEX-5 binding: -3; EBV gp42 block: 4; Runt-CBFb FRET: 2; Runt-SMMHC FRET: 11; LANA-H2A inh: -7; RanGTP-Imp inh: 32*; YIC counter: >50

What do the screens show for `Cc1ccc(SCC(=O)OCC(=O)NCCc2ccccc2)cc1`?
LANA-H2A inh: -3

How did COc1ccc(C(=O)Oc2c(CN3CCOCC3)cc(Cl)c3cccnc23)cc1 do in these assays?
MEX-5 binding: -3; EBV gp42 block: -4; Runt-CBFb FRET: 4; Runt-SMMHC FRET: 2; LANA-H2A inh: 2; RanGTP-Imp inh: 25*; YIC counter: >50

Results for CCOC(=O)c1c(NC(=O)COc2cccc3c2CCN(C)C3=O)sc2c1CCC2 ?
MEX-5 binding: 0; EBV gp42 block: -5; Runt-CBFb FRET: -4; Runt-SMMHC FRET: -10; LANA-H2A inh: 0; RanGTP-Imp inh: 2

Results for CCCCc1cc(=O)oc2c(CN3CCCC3)c(O)c(Cl)cc12 ?
MEX-5 binding: 2; EBV gp42 block: -4; Runt-CBFb FRET: 96*; Runt-SMMHC FRET: 135*; LANA-H2A inh: 3; RanGTP-Imp inh: 26*; YIC counter: 28*

Results for CC(C)OC(=O)c1nnn(-c2nonc2N)c1CN1CCCCCC1 ?
MEX-5 binding: 0; EBV gp42 block: -14; Runt-CBFb FRET: -3; Runt-SMMHC FRET: -4; LANA-H2A inh: 0; RanGTP-Imp inh: 24*; YIC counter: >50

Results for O=C(Nc1cc(S(=O)(=O)Nc2ccccc2Cl)ccc1O)c1sc2cc(Cl)ccc2c1Cl ?
MEX-5 binding: -1; EBV gp42 block: -6; Runt-CBFb FRET: -2; Runt-SMMHC FRET: -59; LANA-H2A inh: 2; RanGTP-Imp inh: 4

Results for CCOc1ccc(Br)cc1S(=O)(=O)N1CCSC1 ?
MEX-5 binding: -1; LANA-H2A inh: -8; RanGTP-Imp inh: -1

Compound activity deposited in PubChem by several laboratories.
